Measured values from ChEMBL document CHEMBL1137737, “Synthesis, antimicrobial and cytotoxic activities of 1,3,4-oxadiazoles, 1,3,4-thiadiazoles and 1,2,4-triazoles” (Eur J Med Chem, 2009).
Values after ≈ are worked out from the molar mass of the structure shown. Active and inactive are the calls of the source. The calls are words filed in the database; no cut-off is given here.

Tests used:
[1] = test system: Fusarium solani; assay: Antifungal activity against Fusarium solani NCIM 1330 at 200 ug/disk after 48 hrs by agar disc-diffusion method; type: functional; conditions: NCIM 1330, 48 h, read-out: DIZ
Outline: (§1)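 Sterile 6 mm filter-paper discs are soaked in compound solution in DMSO and placed on nutrient agar plates already inoculated with each organism. Plates are incubated at 37 °C. The diameter of the growth-inhibition zone is read after 24 h for bacteria and after 48 h for fungi.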

[2] = test system: Bacillus subtilis; assay: Antibacterial activity against Bacillus subtilis NCIM 2063 after 24 hrs by microdilution susceptibility method; type: functional; conditions: NCIM 2063, 24 h
Outline: (§2)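 This is a microdilution susceptibility test. Organism suspensions are inoculated into wells holding the dilution series, then incubated at 36 °C for 24 h (bacteria) or 48 h (fungi). MIC is the lowest concentration giving no turbidity, i.e. complete inhibition of visible growth.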

[3] = test system: Staphylococcus aureus; assay: Antibacterial activity against Staphylococcus aureus NCIM 5021 after 24 hrs by microdilution susceptibility method; type: functional; conditions: NCIM 5021, 24 h; outline: as §2
[4] = test system: Klebsiella pneumoniae; assay: Antibacterial activity against Klebsiella pneumoniae NCIM 2957 after 24 hrs by microdilution susceptibility method; type: functional; conditions: NCIM 2957, 24 h; outline: as §2
[5] = test system: Curvularia lunata; assay: Antifungal activity against Curvularia lunata NCIM 716 after 48 hrs by microdilution susceptibility method; type: functional; conditions: NCIM 716, 48 h; outline: as §2
[6] = test system: Aspergillus niger; assay: Antifungal activity against Aspergillus niger NCIM 596 after 48 hrs by microdilution susceptibility method; type: functional; conditions: NCIM 596, 48 h; outline: as §2
[7] = test system: Klebsiella pneumoniae; assay: Antibacterial activity against Klebsiella pneumoniae NCIM 2957 at 200 ug/disk after 24 hrs by agar disc-diffusion method; type: functional; conditions: NCIM 2957, 24 h, read-out: DIZ; outline: as §1
[8] = test system: Aspergillus niger; assay: Antifungal activity against Aspergillus niger NCIM 596 at 200 ug/disk after 48 hrs by agar disc-diffusion method; type: functional; conditions: NCIM 596, 48 h, read-out: DIZ; outline: as §1
[9] = test system: Curvularia lunata; assay: Antifungal activity against Curvularia lunata NCIM 716 at 200 ug/disk after 48 hrs by agar disc-diffusion method; type: functional; conditions: NCIM 716, 48 h, read-out: DIZ; outline: as §1
[10] = test system: Bacillus subtilis; assay: Antibacterial activity against Bacillus subtilis NCIM 2063 at 100 ug/disk after 24 hrs by agar disc-diffusion method; type: functional; conditions: NCIM 2063, 24 h, read-out: DIZ; outline: as §1
[11] = test system: A549; assay: Cytotoxicity against human A549 cells at 250 uM by MTT assay in presence of 0.2% fetal bovine serum; type: functional
Outline: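 MTT viability assay on A549 cells as for the other cytotoxicity lines, but with 0.2% serum in the medium in place of 10% FBS. Compounds are diluted in medium from a 10 mM DMSO stock and exposure lasts 48 h.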

[12] = test system: Curvularia lunata; assay: Antifungal activity against Curvularia lunata NCIM 716 at 100 ug/disk after 48 hrs by agar disc-diffusion method; type: functional; conditions: NCIM 716, 48 h, read-out: DIZ; outline: as §1
[13] = test system: Klebsiella pneumoniae; assay: Antibacterial activity against Klebsiella pneumoniae NCIM 2957 at 100 ug/disk after 24 hrs by agar disc-diffusion method; type: functional; conditions: NCIM 2957, 24 h, read-out: DIZ; outline: as §1
[14] = test system: A549; assay: Cytotoxicity against human A549 cells at 250 uM by MTT assay relative to control; type: functional
Outline: (§3)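 A549 lung adenocarcinoma cells are grown in DMEM with 10% FBS and penicillin–streptomycin. Compounds come from a 10 mM DMSO stock, are diluted in medium, and are added 2–4 h after plating. Viability is (treated − background)/(untreated − background) × 100, with a DMSO vehicle control. The experiment was run in duplicate with triplicate readings.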

[15] = test system: Fusarium solani; assay: Antifungal activity against Fusarium solani NCIM 1330 after 48 hrs by microdilution susceptibility method; type: functional; conditions: NCIM 1330, 48 h; outline: as §2
[16] = test system: Staphylococcus aureus; assay: Antibacterial activity against Staphylococcus aureus NCIM 5021 at 200 ug/disk after 24 hrs by agar disc-diffusion method; type: functional; conditions: NCIM 5021, 24 h, read-out: DIZ; outline: as §1
[17] = test system: Proteus vulgaris; assay: Antibacterial activity against Proteus vulgaris NCIM 2027 at 200 ug/disk after 24 hrs by agar disc-diffusion method; type: functional; conditions: NCIM 2027, 24 h, read-out: DIZ; outline: as §1
[18] = test system: A549; assay: Cytotoxicity against human A549 cells at 250 uM by MTT assay; type: functional, cell-based; outline: as §3
[19] = test system: Proteus vulgaris; assay: Antibacterial activity against Proteus vulgaris NCIM 2027 at 100 ug/disk after 24 hrs by agar disc-diffusion method; type: functional; conditions: NCIM 2027, 24 h, read-out: DIZ; outline: as §1
[20] = test system: Proteus vulgaris; assay: Antibacterial activity against Proteus vulgaris NCIM 2027 after 24 hrs by microdilution susceptibility method; type: functional; conditions: NCIM 2027, 24 h; outline: as §2
[21] = test system: Aspergillus niger; assay: Antifungal activity against Aspergillus niger NCIM 596 at 100 ug/disk after 48 hrs by agar disc-diffusion method; type: functional; conditions: NCIM 596, 48 h, read-out: DIZ; outline: as §1
[22] = test system: Fusarium solani; assay: Antifungal activity against Fusarium solani NCIM 1330 at 100 ug/disk after 48 hrs by agar disc-diffusion method; type: functional; conditions: NCIM 1330, 48 h, read-out: DIZ; outline: as §1
[23] = test system: Bacillus subtilis; assay: Antibacterial activity against Bacillus subtilis NCIM 2063 at 200 ug/disk after 24 hrs by agar disc-diffusion method; type: functional; conditions: NCIM 2063, 24 h, read-out: DIZ; outline: as §1
[24] = test system: Staphylococcus aureus; assay: Antibacterial activity against Staphylococcus aureus NCIM 5021 at 100 ug/disk after 24 hrs by agar disc-diffusion method; type: functional; conditions: NCIM 5021, 24 h, read-out: DIZ; outline: as §1

Row | SMILES | zone of inhibition at 200 µg/disc [1] | MIC [2] | MIC [3] | MIC [4] | MIC [5] | MIC [6] | zone of inhibition at 200 µg/disc [7] | zone of inhibition at 200 µg/disc [8] | zone of inhibition at 200 µg/disc [9] | zone of inhibition at 100 µg/disc [10] | zone of inhibition at 100 µg/disc [12] | zone of inhibition at 100 µg/disc [13] | MIC [15] | zone of inhibition at 200 µg/disc [16] | zone of inhibition at 200 µg/disc [17] | zone of inhibition at 100 µg/disc [19] | zone of inhibition at 100 µg/disc [21] | zone of inhibition at 100 µg/disc [22] | zone of inhibition at 200 µg/disc [23] | zone of inhibition at 100 µg/disc [24] | other results
1 | Nn1c(CS(=O)(=O)Cc2ccc(Cl)cc2)nnc1-c1ccccc1Cl | 32 mm | 25 µg/mL (≈ 62.9 µM) | 25 µg/mL (≈ 62.9 µM) | 50 µg/mL (≈ 126 µM) | 50 µg/mL (≈ 126 µM) | 50 µg/mL (≈ 126 µM) | 36 mm | 24 mm | 31 mm | 37 mm | 27 mm | 33 mm | 100 µg/mL (≈ 252 µM) | 37 mm | 34 mm | 31 mm | 22 mm | 29 mm | 39 mm | 32 mm | Activity [11]: 50%; Activity [14]: 50%; Activity [18]: Active; MIC [20]: 100 µg/mL (≈ 252 µM)
2 | O=S(=O)(Cc1ccc(Cl)cc1)Cc1nnc(-c2ccccc2Cl)o1 | 22 mm | 400 µg/mL (≈ 1040 µM) | 200 µg/mL (≈ 522 µM) |  | 200 µg/mL (≈ 522 µM) | 200 µg/mL (≈ 522 µM) | 20 mm | 21 mm | 19 mm | 19 mm | 16 mm | 17 mm | 200 µg/mL (≈ 522 µM) | 23 mm | 18 mm | 15 mm | 17 mm | 18 mm | 21 mm | 20 mm | Activity [11]: 50%; Activity [14]: 50%
3 | Nn1c(CS(=O)(=O)Cc2ccccc2)nnc1-c1ccccc1Cl | 23 mm | 200 µg/mL (≈ 551 µM) | 100 µg/mL (≈ 276 µM) | 200 µg/mL (≈ 551 µM) | 100 µg/mL (≈ 276 µM) | 100 µg/mL (≈ 276 µM) | 28 mm | 21 mm | 20 mm | 30 mm | 18 mm | 24 mm | 100 µg/mL (≈ 276 µM) | 32 mm | 29 mm | 26 mm | 17 mm | 21 mm | 34 mm | 29 mm | MIC [20]: 200 µg/mL (≈ 551 µM)
